Rev-RRE block = inhibitors of HIV-1 Rev-RRE RNA interaction. Rev peptide-RRE RNA binding, FRET. inhibition, % at 8 µM. actives 0.79% (n = 97,000);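 active = inhibition above the screen-wide mean plus 3 SD, cut at about 35% in these data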
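Test system: Cy5-tagged RRE RNA duplex with fluorescein-tagged Rev peptide | Read-out: % inhibition of FRET ratio versus controls | Probe or stimulus: Labelled Rev peptide | Incubation: 5 min RNA-compound premix plus 15 min binding step, 25 °C | Technique: FRET fluorescence readout | Benchmarks: DMSO low control, neomycin B high control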
CYP2C9 inh = inhibitors of human CYP2C9 | P11712 | CYP2C9 Supersomes, luciferin-H conversion, luminescence | inhibition, % at 5 µM | actives 20% (n = 96,000) | AID 777;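 active = blocking of liver enzyme CYP2C9 beyond about 50% at 5 µM, limit read from the data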
Cav3 T inh = human Cav3.2 channel inhibition, primary screen. Cav3.2-expressing cells, Fluo-4 calcium fluorescence FDSS; stronger effect = lower value. actives 4% (n = 100,000). O95180. B-score at 10 µM;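 active = single-dose well whose peak fluorescence ratio is a statistical outlier from its plate by either plate-standardised score or position-corrected B-score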
CYP2C9 act = activators of human CYP2C9; recombinant CYP2C9, luciferin-H conversion, luminescence; stronger effect = higher value; factor 1 = untreated enzyme, 0 = blocked; AID 1024; actives 1.4% (n = 96,000); activation factor at 5 µM; P11712;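 active = activation factor of 2 or more for CYP2C9 at a 5 µM dose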
CYP2C19 inh = human CYP2C19 inhibition; P33261; CYP2C19 Supersomes, luciferin-H EGE luminescence, 30 min; inhibition, % at 5 µM; actives 21% (n = 96,000); AID 778;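 active = CYP2C19 inhibition above a set limit at 5 µM in the primary screen, cut at about 50% in these data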
CYP2C19 activ = increases human CYP2C19 enzyme activity; recombinant CYP2C19, luciferin-H EGE luminescence; stronger effect = higher value; 0 = fully inhibited enzyme, 1 = untreated enzyme; activation factor at 5 µM; 96,000 tested, under 10 active;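 active = activation factor of at least 2 at 5 µM in the primary screen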
Numbers stand for hits; . = inactive; / = no result given. Rows were chosen to be rich in hits. Some 27% of all compounds tested hit in one or more screens of this group.

SMILES | Rev-RRE block | CYP2C9 inh | Cav3 T inh | CYP2C9 act | CYP2C19 inh | CYP2C19 activ
CC(C)OC(=O)C1C2C=CC3(CN(C(C)c4ccc(Br)cc4)C(=O)C13)O2 (configuration not stated) | . | . | . | . | 83.0 | .
c1ccc(CNCC2COc3ccccc3O2)cc1 (configuration not stated) | . | / | . | / | / | /
CC1(C)CC(C)(O)P(=O)(c2ccccc2)O1 (configuration not stated) | / | . | . | . | . | .
Cc1c(N2C(=O)c3ccc(Br)cc3C2=O)c(=O)n(-c2ccccc2)n1C | . | . | -4.37 | . | . | .
Cc1cccn2c(=O)c3cc(C(N)=S)c(=N)n(CCCOC(C)C)c3nc12 | . | . | . | . | 86 | .
COc1ccc(-c2nc3ccccc3c(=O)n2CCCN2CCOCC2)cc1 | . | . | . | . | 90.2 | .
CN(C)c1nc(N)nc(Cn2ccnc2)n1 | . | . | . | . | 54 | .
NC(=O)CN1CCN(C(=O)Nc2ccccc2)CC1 | / | . | . | . | . | .
CC(C)C(=O)Nc1nnc(CCN2CCCCC2)s1 | . | . | . | . | . | .
CCn1nc2cc(C(=O)NCCc3cccs3)ccc2c1OC | . | . | . | . | . | .
Oc1ccc2ccccc2c1/C=N/c1nc2c(s1)CCCC2 | . | . | . | . | . | .
Cc1nc(N2CCOCC2)c2cc(-c3ccccc3)sc2n1 | / | . | . | . | . | .
CCC(c1nc2ccccc2c(=O)n1CCCn1ccnc1)N1C(=O)c2ccccc2C1=O (configuration not stated) | . | 85.2 | . | . | 93.1 | .
Cc1csc(NC(=O)CSc2nnc(-c3ccncc3)n2C)n1 | . | . | . | . | . | .
CCn1c(CC(=O)Nc2cccc(OC)c2)nnc1SCC(=O)N1CCN(c2ccccc2)CC1 | . | 59 | . | . | . | .
O=C(CSc1nccc(-c2ccc(Br)cc2)n1)NCCc1ccccc1 | . | . | . | . | 62 | .
COc1ccc(-c2[nH]ncc2Oc2ccccc2OC)c(O)c1 | . | 74.6 | . | . | 93.6 | .
O=C(NCc1ccco1)c1nn2c(C(F)(F)F)cc(-c3cccs3)nc2c1Br | . | 73 | . | . | . | .
CN(CCO)C(=O)CCC(=O)Nc1ccc(S(N)(=O)=O)cc1 | . | . | . | . | . | .
Cc1ccccc1OCC(=O)Nc1sc(C(=O)Nc2cccc(C)c2C)c(C)c1C#N | . | . | . | . | . | .
COc1ccc(OC)c(NC(=O)C(=O)/C=C(\O)c2cc(OC)ccc2OC)c1 | . | . | -5.2 | . | . | .
Cc1ccccc1NC(=O)C1Cc2ccccc2C(=O)O1 (configuration not stated) | . | . | . | . | 71.0 | .
CCN1CC2=C(OC(N)=C(C#N)C2c2ccccc2)/C(=C\c2ccccc2)C1 (configuration not stated) | . | 65.8 | . | . | 90.7 | .
Cc1ccccc1S(=O)(=O)Cc1ccc(C(=O)N2CC(C)CC(C)C2)o1 (configuration not stated) | . | . | . | . | . | .
Cc1cc(C(=O)O)c2ccccc2n1 | . | . | . | . | . | .
SMILES | Rev-RRE block | CYP2C9 inh | Cav3 T inh | CYP2C9 act | CYP2C19 inh | CYP2C19 activ
CC12CCC(C(=O)N3CCCc4ccccc43)(CC1=O)C2(C)C (configuration not stated) | . | . | . | . | . | .
Cc1occc1C(=O)Nc1cc(C(F)(F)F)ccc1Cl | . | . | . | . | . | .
O=C(CSc1nnc(SCc2ccc(Cl)cc2)s1)N1CCN(C(=O)c2ccco2)CC1 | . | 55 | . | . | . | .
COc1cccc(/C=N/NC(=O)c2c(-c3ccccc3)noc2C)c1O | . | . | . | . | . | .
COc1cc2c(C(=O)N3CCN(c4ccccc4)CC3)c(C)oc2cc1Br | . | 79 | . | . | 59 | .
CC(C)c1ccc(CN2CCC(C(=O)NCc3cccnc3)CC2)cc1 | . | . | . | . | . | .
CCNc1nc(NC(C)C)nc(Oc2ccc(OCCOc3ccccc3)nn2)n1 | . | . | . | . | . | .
CCn1c(SCC(=O)NCCc2ccc(F)cc2)nnc1-c1cccs1 | . | . | . | . | . | .
